Measurements taken from the EternaBench riboswitch data.

Tested on: MS2 coat protein
Experiment: apparent Kd, MS2 coat protein; higher = weaker binding; RNA-MaP array; FMN 200 µM where present
How it was run: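 Green signal from SNAP-549-labelled MS2 coat protein was normalised to red-channel RNA signal and to the median Fmax of control clusters. The protein was titrated from 0.7 or 1.5 nM, doubling to 3 µM, without and then with constant ligand, over designs transcribed by stalled E. coli RNA polymerase on Illumina sequencing-chip clusters, in 100 mM Tris-HCl pH 7.5, 80 mM KCl, 4 mM MgCl2, BSA, DTT, yeast tRNA and Tween-20. The apparent Kd is the median of filtered per-cluster binding-curve fits.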

[1] = designed as: OFF switch for flavin mononucleotide, no ligand
[2] = ligand present: flavin mononucleotide, designed as: OFF switch for flavin mononucleotide
[3] = designed as: ON switch for flavin mononucleotide, no ligand
[4] = ligand present: flavin mononucleotide, designed as: ON switch for flavin mononucleotide

“ACAUGAGGAUCACCCAUGUUUACAUGGAUUAUUAAUCUUGGAUAGGAUAUGUUAGUUAAGUAUUUACAGAAGGAUCAAUUCCUU” was tested, and the “apparent Kd” value [1] was 27.7 nM and the “apparent Kd” value [2] was 20.2 nM.
“GAGAGAGGAUGAGGAUAUGCAGUAAUAAUGAUAGCAGAAGGCAUAGACAUGAGGAUCACCCAUGUGGGAAUAAUCCAGAGAGAG” was tested, and the “apparent Kd” value [3] was 188 nM and the “apparent Kd” value [4] was 272 nM.
With “AAAAGUAGAGGAUAUACAUGAGGAUCACCCAUGUAGAAAGGAAGUGUAUAUAUGGCGUGUAGAAGGCUGCAUGA” the “apparent Kd” value [1] was 38.3 nM and the “apparent Kd” value [2] was 39.2 nM.
For “GAUCAACAUGAGGAUCACCCAUGUGAGGAUAUGGACUUGCCCACUUAACCAUUAGAGUCUAGAAGGCGCAUCUA”, the “apparent Kd” value [1] was 27 nM and the “apparent Kd” value [2] was 29.9 nM.
In the case of “GGUUACACAGGAUAUACAUGAGGAUCACCCAUGUCGAGCCGACCCGGAUGCACCUAAAGUAGAAGGGUGAGCUG”, the “apparent Kd” value [1] is reported as 21.8 nM and the “apparent Kd” value [2] is reported as 22.7 nM.
With “GGGCCGGUGGAGAAGGAGCUUGCGAAACGCAUGCUAGGAUAUCCACAUGAGGAUCACCCAUGUGGGAAUAUCUGAUUUUCACAG” the “apparent Kd” value [1] was 3.82 nM and the “apparent Kd” value [2] was 4.76 nM.
In the case of “UACGGACAUGAGGAUCACCCAUGUGAGGAUAUCGGUACCGAUAGCAUAAUAUACUCGGCGAGAAGGCACAGCGU”, the “apparent Kd” value [1] is reported as 30 nM and the “apparent Kd” value [2] is reported as 31.8 nM.
With “UUAAAUCAUGUAGGAUAUGCAUGGCGAAGCUACGCAGAAGGACAUGAGGAUCACCCAUGUGCUAGCGACAGAGAACUGUUGCAA” the “apparent Kd” value [1] was 56.9 nM and the “apparent Kd” value [2] was 311 nM.
“CAGCCCUGAGGAUAUCCCUACUUGUACAUGAGGAUCACCCAUGUUCUCCUCCGGGCUUCGGGAGAAGGCAGGUCUC” was tested, and the “apparent Kd” value [1] was 15.9 nM and the “apparent Kd” value [2] was 15.5 nM.
“GAGCUCGAUGAGAAGGGUUACAUGAGGAUCACCCAUGUCGACCUUGGCGUAACAGGAUAUCAUCGGACUCAGUGCGUUGACCCA” was tested, and the “apparent Kd” value [1] was 25.6 nM and the “apparent Kd” value [2] was 137 nM.
“AUUUAGUGCGAGAAGGCGUGGUCACAUGAGGAUCACCCAUGUCAGUACACGAGGAUAUCGAUCCGCUAUGUAAACCUAGGCGGC” was tested, and the “apparent Kd” value [3] was 101 nM and the “apparent Kd” value [4] was 6.89 nM.
“ACGUUUUUUGAGGAUAUGCGACGUUCCUUCGUCGUAGAAGGCGAUACAUGAGGAUCACCCAUGUUUAUGGGCAU” was tested, and the “apparent Kd” value [1] was 119 nM and the “apparent Kd” value [2] was 137 nM.
With “UAAUAGUGAGGAUAUACAGAAUCUGGGUCCCGCGUGUUGAGACAUGAGGAUCACCCAUGUAGAAGGCACAAAAU” the “apparent Kd” value [1] was 108 nM and the “apparent Kd” value [2] was 42.5 nM.
In the case of “UCUCGUGUUCAGAAGGGCAAUCAACGAACAUGAGGAUCACCCAUGUUCUGCAGGAUAUGAACGGGUGGGAGCCCUGCGAAGGGC”, the “apparent Kd” value [3] is reported as 104 nM and the “apparent Kd” value [4] is reported as 15 nM.
With “UUGCCACAUGAGGAUCACCCAUGUGAGGAUAUGGCCUGUUUGGCGUGUGCUGGUUCUGUCAGAAGGCGCGUGGG” the “apparent Kd” value [1] was 31.6 nM and the “apparent Kd” value [2] was 36.5 nM.
“AGACCCAUGACAUGACAUGACAUGAGGAUCACCCAUGUUUACAAGGAUAUGUUGAUGAAACAUCAACAGAAGGUGUAAUGGGCU” was tested, and the “apparent Kd” value [1] was 20.9 nM and the “apparent Kd” value [2] was 73.1 nM.
In the case of “AUCAGCUCGUCAGGAUAUACGUCGCUGCGUCAGCAGUGUGGUAAGAUCACAUGAGGAUCACCCAUGUAGAAGGGACGAGCUGAU”, the “apparent Kd” value [1] is reported as 19.3 nM and the “apparent Kd” value [2] is reported as 374 nM.
With “CUCUAGUGAGGAUAUCAGUAGUAAAAAAAUAAAAUUACUACUGAGAAGGCACAUGAGGAUCACCCAUGUCUUUC” the “apparent Kd” value [1] was 87.1 nM and the “apparent Kd” value [2] was 46.5 nM.
“UAGCGGUAGGGAGGAUAUGCGAAAGGAAGGCCCGCAGAAGGCCUUACAUGAGGAUCACCCAUGUAGGAUGCCUGGGUGGUGCCC” was tested, and the “apparent Kd” value [1] was 14.5 nM and the “apparent Kd” value [2] was 26.4 nM.
In the case of “CCGGAAGUACAGGAUAUCGUAUCGGAUACGAUACGAGAAGGGUAUACAUGAGGAUCACCCAUGUGUCCUACCGG”, the “apparent Kd” value [1] is reported as 29.3 nM and the “apparent Kd” value [2] is reported as 31.5 nM.
With “AGCUAGUGAGGAUAUACGAACAUGUCAAAAGACUGUAAGGGACAUGAGGAUCACCCAUGUAGAAGGCACUAGCA” the “apparent Kd” value [1] was 45.2 nM and the “apparent Kd” value [2] was 384 nM.
In the case of “UUAUUACAUGAGGAUCACCCAUGUUUAGUGGUGACAGGAUAUACGAAAAAAAAAAAAAAAGUAGAAGGGUCUUAUU”, the “apparent Kd” value [3] is reported as 503 nM and the “apparent Kd” value [4] is reported as 742 nM.
With “AGGUGUAGAGGAUAUCUCUUCUCUCACAUGAGGAUCACCCAUGUUCUAAAGUCCAAGGAGAGAGAAGGCUACACCA” the “apparent Kd” value [1] was 19.8 nM and the “apparent Kd” value [2] was 15.6 nM.
With “AUACUCAUGUAAGGAUAUGCAGCCGUUUCGGCUGCAGAAGGUACUAUAAUACAUGAGGAUCACCCAUGUCCCUCGCAUUGCGAG” the “apparent Kd” value [3] was 657 nM and the “apparent Kd” value [4] was 85.9 nM.
“UGUCGGAGCAGAGGAUAUACAUGAGGAUCACCCAUGUAAUAAAUCCAAGCCUGGAAACAGGCAAUGUAGAAGGCUGCUCCGACA” was tested, and the “apparent Kd” value [1] was 16.8 nM and the “apparent Kd” value [2] was 80.2 nM.
With “UUAAAUCAUGUAGGAUAUCCGAUGCGAAGCGUUGGAGAAGGACAUGAGGAUCACCCAUGUUCUAGCGUCUGAGUACAGAUGCAA” the “apparent Kd” value [1] was 30.6 nM and the “apparent Kd” value [2] was 140 nM.
“ACCUCACAUGAGGAUCACCCAUGUCAGGAUAUGUACCCGAUCAAGUCAGAGAUUGGGAGCAGAAGGGACUGCGG” was tested, and the “apparent Kd” value [1] was 119 nM and the “apparent Kd” value [2] was 34.5 nM.
“CGCAAGUAUACAUGAGGAUCACCCAUGUCAGAAAGGGUAAUCAGAAGGUACUAUUAGAGAAAGAGUAAGGAUAUGAAAUUUGCG” was tested, and the “apparent Kd” value [3] was 747 nM and the “apparent Kd” value [4] was 125 nM.
